Test [1] addresses Human immunodeficiency virus type 1 protease (Human immunodeficiency virus 1, UniProt Q72874). The experiment in a line: Inhibitory activity against HIV-1 protease. A digest of the protocol: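 Recombinant HIV-1 protease refolded from E. coli inclusion bodies; substrate GSP (H-Val-Ser-Gln-Asn-Tyr-Pro-Ile-Val-OH) at 2.5 mM. Run at 30 °C in 100 mM sodium acetate pH 5.5 with 10% glycerol, 5% ethylene glycol, 0.1% Nonidet P-40. Inhibitor added before enzyme, five to seven concentrations. Stopped at 30 min with TFA, products by HPLC; Ki from Dixon plots.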

Test [2] is described as follows: The compound was tested for its antiviral activity against vaccinia virus in CV-1 monkey cells at 10 uM. The following applies: Cercopithecidae. The test is classed as functional.

SMILES strings stand for the structures.

As a reminder, the Ki is the dissociation constant of the complex between target and ligand, obtained from inhibition or displacement. The compound `CC[C@H](C)[C@H](NC(=O)[C@H](C(C)C)[C@H](O)[C@H](O)[C@H](CC(C)C)NC(=O)[C@H](Cc1c[nH]cn1)NC(=O)[C@@H](Cc1ccccc1)NC(=O)OC(C)(C)C)C(=O)NCc1ccccn1` had a Ki in test [1] of 500 nM.

The compound `CC[C@H](C)[C@H](NC(=O)[C@H](C(C)C)[C@@H](O)[C@H](O)[C@H](CC(C)C)NC(=O)[C@H](Cc1c[nH]cn1)NC(=O)COc1ccccc1)C(=O)NCc1ccccn1` had a Ki in test [1] of 5 nM.

`CC[C@H](C)[C@H](NC(=O)[C@@H](Cc1ccccc1)[C@@H](O)[C@H](O)[C@H](Cc1ccccc1)NC(=O)[C@H](Cc1c[nH]cn1)NC(=O)COc1cccc2ccccc12)C(=O)NCc1ccccn1`: in test [1], the Ki worked out at 12 nM.

The inhibition is the percentage by which the read-out fell short of the control. `CC[C@H](C)[C@H](NC(=O)[C@H](C(C)C)[C@@H](O)[C@H](O)[C@H](CC1CCCCC1)NC(=O)[C@H](Cc1c[nH]cn1)NC(=O)CO)C(=O)NCc1ccccn1` returned an inhibition at 10 µM in test [2] of 0%. Besides, the Ki in test [1] was 4 nM.

As to `CC[C@H](C)[C@H](NC(=O)[C@H](CC(C)C)[C@@H](O)[C@H](O)[C@H](CC1CCCCC1)NC(=O)[C@H](Cc1c[nH]cn1)NC(=O)COc1cccc2ccccc12)C(=O)NCc1ccccn1`, in test [1], the Ki was determined as 5 nM.

Take `CC[C@H](C)[C@H](NC(=O)[C@H](C(C)C)[C@@H](O)[C@H](O)[C@H](CC1CCCCC1)NC(=O)CC1CCCCC1)C(=O)NCc1ccccn1`: in test [2], 10 µM produced 80% inhibition. In test [1], this compound returned an inhibitory constant (Ki) of 22 nM.

In test [1], `CC[C@H](C)[C@H](NC(=O)[C@@H](CC(C)C)[C@@H](O)[C@H](O)[C@H](CC(C)C)NC(=O)[C@H](Cc1c[nH]cn1)NC(=O)COc1cccc2ccccc12)C(=O)NCc1ccccn1` gave an inhibitory constant (Ki) of 220 nM.

For the compound `CC[C@H](C)[C@H](NC(=O)[C@H](C(C)C)[C@@H](O)[C@H](O)[C@H](CC(C)C)NC(=O)[C@H](Cc1c[nH]cn1)NC(=O)[C@@H](Cc1ccccc1)NC(=O)OC(C)(C)C)C(=O)NCc1ccccn1`, the affinity in test [1], expressed as Ki, was 28 nM.

`CC[C@H](C)[C@H](NC(=O)[C@H](CC(C)C)[C@@H](O)[C@H](O)[C@H](CC(C)C)NC(=O)[C@H](Cc1c[nH]cn1)NC(=O)COc1cccc2ccccc12)C(=O)NCc1ccccn1`: the inhibition constant Ki in test [1] came to 7 nM.

In test [1], `CC[C@H](C)[C@H](NC(=O)[C@H](C(C)C)[C@@H](O)[C@H](O)[C@H](CC(C)C)NC(=O)[C@H](Cc1c[nH]cn1)NC(=O)COc1cccc2ccccc12)C(=O)NCc1ccccn1` returned a Ki of 5 nM.

`CC[C@H](C)[C@H](NC(=O)[C@H](C(C)C)[C@@H](O)[C@H](O)[C@H](CC1CCCCC1)NC(=O)[C@H](Cc1c[nH]cn1)NC(=O)CN)C(=O)NCc1ccccn1`: at 10 µM the inhibition in test [2] was 0%. In test [1], this compound came in with a Ki of 11 nM.

On to `CC[C@H](C)[C@H](NC(=O)[C@H](C(C)C)[C@@H](O)[C@H](O)[C@H](CC1CCCCC1)NC(=O)[C@H](Cc1c[nH]cn1)NC(=O)COc1ccccc1)C(=O)NCc1ccccn1`, for which, in test [2], the inhibition at 10 µM came out at 100%. Affinity in test [1] was put at a Ki of 2 nM.

On to `CC[C@H](C)[C@H](NC(=O)[C@H](CC1CCCCC1)[C@@H](O)[C@H](O)[C@H](CC1CCCCC1)NC(=O)[C@H](Cc1c[nH]cn1)NC(=O)COc1cccc2ccccc12)C(=O)NCc1ccccn1`, for which, in test [1], the Ki was 26 nM.

The compound `CC[C@H](C)[C@H](NC(=O)[C@H](C(C)C)[C@@H](O)[C@H](O)[C@H](CC1CCCCC1)NC(=O)[C@H](Cc1c[nH]cn1)NC(=O)COc1cccc2ccccc12)C(=O)NCc1ccccn1` returned an inhibition constant Ki in test [1] below 1 nM.

These data come from ChEMBL document CHEMBL1125602, “Inhibitors of the protease from human immunodeficiency virus: design and modeling of a compound containing a dihydroxyethylene isostere insert with high binding affinity and effective antiviral activity” (J Med Chem, 1991).
